Experimental data reported in ChEMBL document CHEMBL1124774, “Synthesis and biological activity of some derivatives of rifamycin P” (1990).
≈ marks a conversion by molar mass, not a printed value.

Columns and labels:
Assay type in all cases: functional
[1] = test system: Streptococcus pneumoniae; test: In vitro antibacterial activity of compound against Streptococcus pneumoniae UC 41
Procedure, shortened: (§1)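 Streptococcal MICs were run by twofold microdilution in Todd-Hewitt broth over 128-0.0001 µg/mL. Inoculum was 10^4 cfu/mL, with incubation at 37 °C for 18-24 h.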

[2] = test system: Staphylococcus aureus; test: In vitro antibacterial activity of compound against Staphylococcus aureus Tour L 165
Procedure, shortened: (§2)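 Twofold microdilution MIC in Iso-Sensitest broth over 128-0.0001 µg/mL. Inoculum was 10^4 cfu/mL, with incubation at 37 °C for 18-24 h.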

[3] = test system: Klebsiella pneumoniae; test: In vitro antibacterial activity of compound against Klebsiella pneumoniae ISM
[4] = test system: Mycobacterium tuberculosis; test: In vitro antibacterial activity of compound against Mycobacterium tuberculosis H37Rv ATCC 9660
[5] = test system: Escherichia coli; test: In vitro antibacterial activity of compound against Escherichia coli SKF 12140
[6] = test system: Enterococcus faecalis; test: In vitro antibacterial activity of compound against Streptococcus faecalis ATCC 7080.; procedure, shortened: as §2
[7] = test system: Staphylococcus epidermidis; test: In vitro antibacterial activity of compound against Staphylococcus epidermidis ATCC 12228; procedure, shortened: as §2
[8] = test system: Haemophilus influenzae; test: In vitro antibacterial activity of compound against Haemophilus influenzae ATCC 19418
[9] = test system: Streptococcus pyogenes; test: In vitro antibacterial activity of compound against Streptococcus pyogenes C 203 SKF 13400; procedure, shortened: as §1
[10] = test system: Neisseria gonorrhoeae; test: In vitro antibacterial activity of compound against Neisseria gonorrhoeae ISM 68/126
[11] = test system: Proteus vulgaris; test: In vitro antibacterial activity of compound against Proteus vulgaris X19H ATCC 881
[12] = test system: Pseudomonas aeruginosa; test: In vitro antibacterial activity of compound against Pseudomonas aeruginosa ATCC 10145; procedure, shortened: as §2

COC1/C=C/OC2(C)Oc3c(C)c(O)c4c(O)c(c5sc(N6CCCC6)nc5c4c3C2=O)NC(=O)/C(C)=C\C=C\C(C)C(O)C(C)C(O)C(C)C(OC(C)=O)C1C (stereo not given)
MIC [1]: 0.032 µg/mL (≈ 0.0396 µM)
MIC [2]: 0.004 µg/mL (≈ 0.00495 µM)
MIC [3]: 32 µg/mL (≈ 39.6 µM)
MIC [4]: 2 µg/mL (≈ 2.48 µM)
MIC [5]: 16 µg/mL (≈ 19.8 µM)
MIC [6]: 2 µg/mL (≈ 2.48 µM)
MIC [7]: 0.063 µg/mL (≈ 0.078 µM)
MIC [8]: 0.125 µg/mL (≈ 0.155 µM)
MIC [9]: 0.008 µg/mL (≈ 0.0099 µM)
MIC [10]: 0.5 µg/mL (≈ 0.619 µM)
MIC [11]: 16 µg/mL (≈ 19.8 µM)
MIC [12]: 8 µg/mL (≈ 9.9 µM)

COC1/C=C/OC2(C)Oc3c(C)c(O)c4c(O)c(c5sc(N6CCN(C(=O)OCc7ccccc7)CC6)nc5c4c3C2=O)NC(=O)/C(C)=C\C=C\C(C)C(O)C(C)C(O)C(C)C(OC(C)=O)C1C (stereo not given)
MIC [1]: 0.063 µg/mL (≈ 0.0658 µM)
MIC [2]: 0.063 µg/mL (≈ 0.0658 µM)
MIC [3]: > 128 µg/mL
MIC [4]: 0.5 µg/mL (≈ 0.522 µM)
MIC [5]: > 128 µg/mL
MIC [6]: 2 µg/mL (≈ 2.09 µM)
MIC [7]: 0.032 µg/mL (≈ 0.0334 µM)
MIC [8]: 0.125 µg/mL (≈ 0.131 µM)
MIC [9]: 0.125 µg/mL (≈ 0.131 µM)
MIC [10]: 0.125 µg/mL (≈ 0.131 µM)
MIC [11]: 64 µg/mL (≈ 66.9 µM)
MIC [12]: 32 µg/mL (≈ 33.4 µM)

COC1/C=C/OC2(C)Oc3c(C)c(O)c4c(O)c(c5sc(N6CCNCC6)nc5c4c3C2=O)NC(=O)/C(C)=C\C=C\C(C)C(O)C(C)C(O)C(C)C(OC(C)=O)C1C (stereo not given)
MIC [1]: 0.063 µg/mL (≈ 0.0766 µM)
MIC [2]: 0.125 µg/mL (≈ 0.152 µM)
MIC [3]: 16 µg/mL (≈ 19.4 µM)
MIC [5]: 8 µg/mL (≈ 9.72 µM)
MIC [6]: 2 µg/mL (≈ 2.43 µM)
MIC [7]: 0.063 µg/mL (≈ 0.0766 µM)
MIC [8]: 0.25 µg/mL (≈ 0.304 µM)
MIC [9]: 0.125 µg/mL (≈ 0.152 µM)
MIC [10]: 0.125 µg/mL (≈ 0.152 µM)
MIC [11]: 8 µg/mL (≈ 9.72 µM)
MIC [12]: 8 µg/mL (≈ 9.72 µM)

COC1/C=C/OC2(C)Oc3c(C)c(O)c4c(O)c(c5sc(N6CCN(Cc7ccccc7)CC6)nc5c4c3C2=O)NC(=O)/C(C)=C\C=C\C(C)C(O)C(C)C(O)C(C)C(OC(C)=O)C1C (stereo not given)
MIC [1]: 0.063 µg/mL (≈ 0.069 µM)
MIC [2]: 0.008 µg/mL (≈ 0.00876 µM)
MIC [3]: 64 µg/mL (≈ 70.1 µM)
MIC [4]: 0.125 µg/mL (≈ 0.137 µM)
MIC [5]: 32 µg/mL (≈ 35 µM)
MIC [6]: 1 µg/mL (≈ 1.1 µM)
MIC [7]: 0.063 µg/mL (≈ 0.069 µM)
MIC [8]: 0.125 µg/mL (≈ 0.137 µM)
MIC [9]: 0.063 µg/mL (≈ 0.069 µM)
MIC [10]: 0.125 µg/mL (≈ 0.137 µM)
MIC [11]: 32 µg/mL (≈ 35 µM)
MIC [12]: 16 µg/mL (≈ 17.5 µM)

COC1/C=C/OC2(C)Oc3c(C)c(O)c4c(O)c(c5sc(N6CCN(c7ccc(Cl)cc7)CC6)nc5c4c3C2=O)NC(=O)/C(C)=C\C=C\C(C)C(O)C(C)C(O)C(C)C(OC(C)=O)C1C (stereo not given)
MIC [1]: 0.063 µg/mL (≈ 0.0675 µM)
MIC [2]: 0.063 µg/mL (≈ 0.0675 µM)
MIC [3]: > 128 µg/mL
MIC [4]: 1 µg/mL (≈ 1.07 µM)
MIC [5]: 8 µg/mL (≈ 8.57 µM)
MIC [6]: 4 µg/mL (≈ 4.28 µM)
MIC [7]: 0.063 µg/mL (≈ 0.0675 µM)
MIC [8]: 0.125 µg/mL (≈ 0.134 µM)
MIC [9]: 0.125 µg/mL (≈ 0.134 µM)
MIC [10]: 0.25 µg/mL (≈ 0.268 µM)
MIC [11]: 64 µg/mL (≈ 68.6 µM)
MIC [12]: 128 µg/mL (≈ 137 µM)

COC1/C=C/OC2(C)Oc3c(C)c(O)c4c(O)c(c5sc(N6CCN(c7ccccc7)CC6)nc5c4c3C2=O)NC(=O)/C(C)=C\C=C\C(C)C(O)C(C)C(O)C(C)C(OC(C)=O)C1C (stereo not given)
MIC [1]: 0.004 µg/mL (≈ 0.00445 µM)
MIC [2]: 0.008 µg/mL (≈ 0.0089 µM)
MIC [3]: > 128 µg/mL
MIC [4]: 1 µg/mL (≈ 1.11 µM)
MIC [5]: 4 µg/mL (≈ 4.45 µM)
MIC [6]: 1 µg/mL (≈ 1.11 µM)
MIC [7]: 0.032 µg/mL (≈ 0.0356 µM)
MIC [8]: 0.125 µg/mL (≈ 0.139 µM)
MIC [9]: 0.032 µg/mL (≈ 0.0356 µM)
MIC [10]: 0.125 µg/mL (≈ 0.139 µM)
MIC [11]: 16 µg/mL (≈ 17.8 µM)
MIC [12]: 8 µg/mL (≈ 8.9 µM)

COc1ccc(N2CCN(c3nc4c(s3)c3c(O)c5c(O)c(C)c6c(c54)C(=O)C(C)(O/C=C/C(OC)C(C)C(OC(C)=O)C(C)C(O)C(C)C(O)C(C)/C=C/C=C(/C)C(=O)N3)O6)CC2)cc1 (stereo not given)
MIC [1]: 0.063 µg/mL (≈ 0.0678 µM)
MIC [2]: 0.063 µg/mL (≈ 0.0678 µM)
MIC [3]: > 128 µg/mL
MIC [4]: 0.25 µg/mL (≈ 0.269 µM)
MIC [5]: 8 µg/mL (≈ 8.61 µM)
MIC [6]: 4 µg/mL (≈ 4.31 µM)
MIC [7]: 0.063 µg/mL (≈ 0.0678 µM)
MIC [8]: 0.125 µg/mL (≈ 0.135 µM)
MIC [9]: 0.125 µg/mL (≈ 0.135 µM)
MIC [10]: 0.125 µg/mL (≈ 0.135 µM)
MIC [11]: 64 µg/mL (≈ 68.9 µM)
MIC [12]: 128 µg/mL (≈ 138 µM)

COC1/C=C/OC2(C)Oc3c(C)c(O)c4c(O)c(c5scnc5c4c3C2=O)NC(=O)/C(C)=C\C=C\C(C)C(O)C(C)C(O)C(C)C(O)C1C (stereo not given)
MIC [1]: 0.125 µg/mL (≈ 0.179 µM)
MIC [2]: 0.032 µg/mL (≈ 0.0459 µM)
MIC [3]: 16 µg/mL (≈ 23 µM)
MIC [4]: 0.5 µg/mL (≈ 0.718 µM)
MIC [5]: 16 µg/mL (≈ 23 µM)
MIC [6]: 4 µg/mL (≈ 5.74 µM)
MIC [7]: 0.008 µg/mL (≈ 0.0115 µM)
MIC [8]: 0.125 µg/mL (≈ 0.179 µM)
MIC [9]: 0.125 µg/mL (≈ 0.179 µM)
MIC [10]: 0.125 µg/mL (≈ 0.179 µM)
MIC [11]: 4 µg/mL (≈ 5.74 µM)
MIC [12]: 8 µg/mL (≈ 11.5 µM)
